Consider 22 compounds from ChEMBL document CHEMBL3232936, “Synthesis, biological activity, distribution and membrane permeability of novel spiro-thiazines as potent neuroprotectors” (Eur J Med Chem, 2014).

Series [1] has as its system Brain. Nature of the series: Inhibition of glutamate-induced [45Ca2+] uptake in synaptosomes in rat brain cortex assessed as biological activity coefficients (K43/21) after 5 mins by scintillation counting relative to control. The class given is functional, subcellular. Further details: concentration or dose not given beside the values. Put shortly:
(§1)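 Synaptosomal P2 fraction from brain cortex of 8–11-day-old rats, suspended in buffer A (132 mM NaCl, 5 mM KCl, 5 mM HEPES, pH 7.4) and kept at 0 °C. Glutamate-stimulated 45Ca2+ uptake with test compound, 5 min at 37 °C. Stopped by GF/B filtration, three washes with cold buffer B (145 mM KCl, 10 mM Tris, 5 mM Trilon B), scintillation counting. Initial screen at 100 µM; concentration dependence followed when inhibition reached 50% or more. MK-801 positive control.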

Series [2] is described as follows: Partition coefficient, log D of the compound in n-octanol-buffer at pH 7.4 by isothermal saturation method. The class given is physicochemical. An outline of the steps: (§2)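 Isothermal saturation method at 25 °C, partitioning between n-octanol or n-hexane and phosphate buffer pH 7.4 (KH2PO4, Na2HPO4, NaCl, NaN3). Compound concentrations measured spectrophotometrically against calibration curves; coefficient taken as the ratio of concentration in the organic phase to that in buffer.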

The nature of series [3]: Partition coefficient, log D of the compound in hexane-buffer at pH 7.4 by isothermal saturation method. The series is classed as physicochemical. Put shortly: as §2
Series [4] is described as follows: Apparent permeability of the compound across phospholipid vesicle-based barrier. The series is classed as physicochemical. Particulars: not told. An outline of the steps: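 Phospholipid vesicle-based barrier from egg phosphatidylcholine liposomes (6% w/v in phosphate buffer with 10% v/v ethanol), extruded onto 0.65 µm mixed cellulose ester filter inserts (0.33 cm²). Donor: compound in pH 7.4 phosphate buffer; acceptor: same buffer. Room temperature, no agitation, 12–24 h, inserts moved to fresh buffer. UV-absorbance read-out; Papp from steady-state flux under sink conditions; at least triplicate, mean ± SD.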

The subject of series [5] is Brain. As to the kind of experiment: Inhibition of glutamate-induced [45Ca2+] uptake in synaptosomes in rat brain cortex after 5 mins by scintillation counting. The series is classed as functional, subcellular. An outline of the steps: as §1

Regarding `CCNC1=NCCC2(CCCCC2)S1`, in the series on Brain [1], the Activity was 65.3%. The logD amounted to 1.38 in series [2] and 0.72 in series [3]. Moreover, in series [4], the apparent permeability (Papp) is 8.78 ×10⁻⁶ cm/s.

In the series with Brain [5], `Cc1cc(C)c(NC2=NCCC3(CCCCC3)S2)c(C)c1` gave an IC50 of 9.3 µM. In the series on Brain [1], the Activity stood at 2.6%. Besides, the logD in series [2] turned out to be 2.05; in series [3] it was 1.48. Moreover, the Papp in series [4] worked out at 11.3 ×10⁻⁶ cm/s.

As for `Brc1ccc(NC2=NCCC3(CCCCC3)S2)cc1`, in the series on Brain [1], the Activity came to 56.5%. The logD in series [2] is 2.53; in series [3], 1.36. The apparent permeability (Papp) in series [4] came to 90.3 ×10⁻⁶ cm/s.

`FC(F)(F)c1ccc(NC2=NCCC3(CCCCC3)S2)cc1` returned an IC50 in the series with Brain [5] of 77.6 µM. Moreover, in the series with Brain [1], the Activity amounted to 42.1%. The logD in series [2] came out at 2.18; in series [3], 1.31. Also, the Papp in series [4] was found to be 3.06 ×10⁻⁶ cm/s.

In the series with Brain [5], `Clc1ccc(NC2=NCCC3(CCCCC3)S2)cc1` yielded an IC50 of 35.5 µM. The Activity in the series with Brain [1] was determined as 12.7%. The logD in series [2] is 2.5; in series [3] it was 1.34. In addition, the Papp in series [4] is 27.8 ×10⁻⁶ cm/s.

As for `Oc1ccc(NC2=NCCC3(CCCCC3)S2)cc1`, in the series with Brain [1], the Activity was found to be 73.5%. Besides, the logD in series [2] was found to be 1.96. Moreover, in series [4], the Papp was 1.72 ×10⁻⁶ cm/s.

For `Cc1cccc(C(C)C)c1NC1=NCCC2(CCCCC2)S1`, in the series with Brain [5], the IC50 is 20.9 µM. In addition, the Activity in the series with Brain [1] stood at 5.4%. The figures for the logD in series [2] and in series [3] were 2.36 and 1.5, respectively. The Papp in series [4] came to 9.04 ×10⁻⁶ cm/s.

Consider `CC(=O)c1cccc(NC2=NCCC3(CCCCC3)S2)c1`, for which, in the series with Brain [1], the Activity is 67.3%. Moreover, the logD was 2.37 in series [2] and 1.31 in series [3]. In addition, in series [4], the Papp worked out at 74.7 ×10⁻⁶ cm/s.

In the case of `CC(C)c1ccc(NC2=NCCC3(CCCCC3)S2)cc1`, the 50% inhibitory concentration (IC50) in the series on Brain [5] was determined as 6.2 µM. Also, the Activity in the series on Brain [1] came to 0%. Moreover, the logD worked out at 1.57 in series [2] and 1.45 in series [3]. The Papp in series [4] came to 15.7 ×10⁻⁶ cm/s.

`Cc1ccc(NC2=NCCC3(CCCCC3)S2)cc1`: in the series on Brain [5], the IC50 was 31.6 µM. Further, the Activity in the series on Brain [1] came to 20.4%. In addition, the log distribution coefficient (logD) in series [2] amounted to 1.56; in series [3] it was 1.48. For the same compound, the Papp in series [4] was determined as 5.67 ×10⁻⁶ cm/s.

In the case of `CC(=O)c1ccc(NC2=NCCC3(CCCCC3)S2)cc1`, in the series with Brain [5], 81.3 µM corresponded to half-maximal inhibition (IC50). In addition, the Activity in the series with Brain [1] amounted to 45.1%. The logD was determined as 1.97 in series [2] and 1.88 in series [3]. Moreover, the Papp in series [4] came out at 2.55 ×10⁻⁶ cm/s.

Turning to `NC1=NCCC2(CCCCC2)S1`, in the series with Brain [1], the Activity is 91.4%. Besides, the logD in series [2] came out at 1.57; in series [3], 1.22. In addition, in series [4], the Papp was determined as 7.33 ×10⁻⁶ cm/s.

As to `CNC1=NCCC2(CCCCC2)S1`, the Activity in the series on Brain [1] came to 134%. Besides, the logD in series [2] amounted to 0.88; in series [3], 0.91. In series [4], the apparent permeability (Papp) was determined as 2.7 ×10⁻⁶ cm/s.

Regarding `Nc1ccc(NC2=NCCC3(CCCCC3)S2)cc1`, the Activity with Brain [1] stood at 115%. Moreover, the logD in series [2] was 1.88; in series [3], -0.52. In series [4], the Papp is 2.04 ×10⁻⁶ cm/s.

For `Cc1ccc(NC2=NCCC3(CCCCC3)S2)cc1Cl`, in the series with Brain [5], the half-inhibitory concentration (IC50) worked out at 89.1 µM. Besides, the Activity with Brain [1] is 45.9%. In addition, the pH-dependent lipophilicity (logD) in series [2] was determined as 2.44; in series [3], 0.91. The Papp in series [4] was 23.9 ×10⁻⁶ cm/s.

As for `CCc1ccc(NC2=NCCC3(CCCCC3)S2)cc1`, in the series with Brain [5], it took 11.7 µM to reach half-maximal inhibition (IC50). For the same compound, the Activity with Brain [1] was 0%. The results for the pH-dependent lipophilicity (logD) in series [2] and in series [3] were 2.31 and 1.75, respectively. The Papp in series [4] amounted to 41 ×10⁻⁶ cm/s.

As for `COc1ccc(NC2=NCCC3(CCCCC3)S2)cc1`, the IC50 with Brain [5] came to 85.1 µM. Besides, the Activity with Brain [1] is 45.7%. In addition, the results for the logD in series [2] and in series [3] were 0.8 and 1.45, respectively. The apparent permeability coefficient (Papp) in series [4] is 1.11 ×10⁻⁶ cm/s.

In the series on Brain [5], `CCc1cccc(CC)c1NC1=NCCC2(CCCCC2)S1` showed an IC50 of 7.9 µM. The Activity with Brain [1] was 3.5%. Further, the logD stood at 1.88 in series [2] and 1.28 in series [3]. In series [4], the Papp came to 21.6 ×10⁻⁶ cm/s.

For `Fc1ccc(NC2=NCCC3(CCCCC3)S2)cc1Cl`, the Activity in the series with Brain [1] came out at 81.5%. The results for the logD in series [2] and in series [3] were 2.03 and 0.95, respectively. In series [4], the Papp came to 7.36 ×10⁻⁶ cm/s.

`O=C(NC1=NCCC2(CCCCC2)S1)c1ccccc1`: the Activity with Brain [1] turned out to be 78.1%. The figures for the logD in series [2] and in series [3] were 1.55 and 1.51, respectively. Moreover, the Papp in series [4] stood at 3.18 ×10⁻⁶ cm/s.

On to `Clc1ccc(NC2=NCCC3(CCCCC3)S2)cc1Cl`, for which the Activity in the series on Brain [1] was found to be 76.9%. In addition, the logD in series [2] is 2.45; in series [3] it was 1.24. Besides, the Papp in series [4] was 3.1 ×10⁻⁶ cm/s.

In the series with Brain [5], `c1ccc(NC2=NCCC3(CCCCC3)S2)cc1` showed a concentration for half-maximal inhibition (IC50) of 63.1 µM. Besides, in the series on Brain [1], the Activity amounted to 33.2%. Moreover, the logD in series [2] was 1.02; in series [3] it was 1.69. The Papp in series [4] worked out at 1.81 ×10⁻⁶ cm/s.
